Reference: ChEMBL document CHEMBL1649165, “Activity profile in vitro of micafungin against Spanish clinical isolates of common and emerging species of yeasts and molds” (2009)
Converted amounts (≈) assume the structure as drawn.

Columns and labels:
Format in all cases: functional
Fusarium equiseti = assay: Antimicrobial activity against Fusarium equiseti by broth microdilution method
Outline: (§1)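 Clinical mould isolates, tested by broth microdilution using the AFST-EUCAST reference method for filamentous fungi. For echinocandins, the endpoint was the minimum effective concentration: the lowest drug concentration giving aberrant hyphal growth, read with an inverted microscope.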

Fusarium oxysporum = assay: Antimicrobial activity against Fusarium oxysporum by broth microdilution method; outline: as §1
[1] = tested on: Cunninghamella bertholletiae; assay: Antimicrobial activity against Cunninghamella bertholletiae by broth microdilution method; outline: as §1
Aspergillus flavus = assay: Antimicrobial activity against Aspergillus flavus by broth microdilution method; outline: as §1
Naganishia albida = assay: Antimicrobial activity against Cryptococcus albidus by broth microdilution method
Outline: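 Clinical isolates of nonfermentative yeasts, tested by broth microdilution following EUCAST recommendations. The only change from that method was a minor modification to improve growth.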

Rhodotorula glutinis = assay: Antimicrobial activity against Rhodotorula glutinis by broth microdilution method
Outline: (§2)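 Nonfermentative yeast clinical isolates (Rhodotorula, Trichosporon) tested by broth microdilution. The EUCAST yeast recommendations were followed strictly, with one minor modification to improve growth. MIC was read as the endpoint.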

Paecilomyces variotii = assay: Antimicrobial activity against Paecilomyces variotii by broth microdilution method
Outline: (§3)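 Filamentous fungus clinical isolates tested by the AFST-EUCAST reference broth microdilution method for moulds. For echinocandins, the endpoint was the minimum effective concentration: the lowest drug concentration giving aberrant hyphal growth, read with an inverted microscope.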

Candida parapsilosis = assay: Antimicrobial activity against Candida parapsilosis by broth microdilution method; conditions: Lodderomyces parapsilosis
Outline: (§4)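 Clinical isolates from human patients, tested by broth microdilution using the AFST-EUCAST reference procedure for fermentative yeasts. The MIC was read per that reference method.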

Fusarium solani = assay: Antimicrobial activity against Fusarium solani by broth microdilution method; outline: as §3
Fusarium reticulatum = assay: Antimicrobial activity against Fusarium reticulatum by broth microdilution method; outline: as §3
Rhodotorula mucilaginosa = assay: Antimicrobial activity against Rhodotorula mucilaginosa by broth microdilution method; outline: as §2
Paecilomyces lilacinus = assay: Antimicrobial activity against Paecilomyces lilacinus by broth microdilution method; conditions: Purpureocillium lilacinum; outline: as §3
Neurospora sitophila = assay: Antimicrobial activity against Chrysonilia sitophila by broth microdilution method; outline: as §1
Saksenaea vasiformis = assay: Antimicrobial activity against Saksenaea vasiformis by broth microdilution method; outline: as §3
[Candida] intermedia = Antimicrobial activity against Candida intermedia by broth microdilution method; conditions: Sungouiella intermedia; outline: as §4
Fennellia nivea = assay: Antimicrobial activity against Aspergillus niveus by broth microdilution method; outline: as §1
Aspergillus terreus = assay: Antimicrobial activity against Aspergillus terreus by broth microdilution method; outline: as §1
[2] = Antimicrobial activity against Rhizopus microsporus by broth microdilution method; outline: as §3
Trichosporon dermatis = assay: Antimicrobial activity against Trichosporon dermatis by broth microdilution method; conditions: Cutaneotrichosporon dermatis; outline: as §2
Trichosporon = assay: Antimicrobial activity against Trichosporon spp. by broth microdilution method; outline: as §2
Trichosporon ovoides = assay: Antimicrobial activity against Trichosporon ovoides by broth microdilution method; outline: as §2
Exophiala dermatitidis = assay: Antimicrobial activity against Exophiala dermatitidis by broth microdilution method
Lewia infectoria = assay: Antimicrobial activity against Alternaria infectoria by broth microdilution method; outline: as §1

CC[C@@H]([C@H](C)O)n1ncn(-c2ccc(N3CCN(c4ccc(OC[C@@H]5CO[C@@](Cn6cncn6)(c6ccc(F)cc6F)C5)cc4)CC3)cc2)c1=O [POSACONAZOLE]
MIC50 (Fusarium equiseti): 4 µg/mL (≈ 5.71 µM)
MIC90 (Fusarium equiseti): > 8 µg/mL
MIC50 (Fusarium oxysporum): 4 µg/mL (≈ 5.71 µM)
MIC90 (Fusarium oxysporum): > 8 µg/mL
MIC50 [1]: 4 µg/mL (≈ 5.71 µM)
MIC90 [1]: > 8 µg/mL
MIC50 (Aspergillus flavus): 0.12 µg/mL (≈ 0.171 µM)
MIC90 (Aspergillus flavus): 0.25 µg/mL (≈ 0.357 µM)
MIC50 (Naganishia albida): 0.25 µg/mL (≈ 0.357 µM)
MIC90 (Naganishia albida): > 8 µg/mL
MIC50 (Rhodotorula glutinis): 0.25 µg/mL (≈ 0.357 µM)
MIC90 (Rhodotorula glutinis): > 8 µg/mL
MIC50 (Paecilomyces variotii): 0.03 µg/mL (≈ 0.0428 µM)
MIC90 (Paecilomyces variotii): 0.25 µg/mL (≈ 0.357 µM)
MIC50 (Candida parapsilosis): 0.02 µg/mL (≈ 0.0285 µM)
MIC90 (Candida parapsilosis): 0.03 µg/mL (≈ 0.0428 µM)
MIC50 (Fusarium solani): > 8 µg/mL
MIC90 (Fusarium solani): > 8 µg/mL
MIC50 (Fusarium reticulatum): 4 µg/mL (≈ 5.71 µM)
MIC90 (Fusarium reticulatum): > 8 µg/mL
MIC50 (Rhodotorula mucilaginosa): 2 µg/mL (≈ 2.85 µM)
MIC90 (Rhodotorula mucilaginosa): > 8 µg/mL
MIC50 (Paecilomyces lilacinus): 0.25 µg/mL (≈ 0.357 µM)
MIC90 (Paecilomyces lilacinus): 0.5 µg/mL (≈ 0.713 µM)
MIC50 (Neurospora sitophila): 4 µg/mL (≈ 5.71 µM)
MIC90 (Neurospora sitophila): > 8 µg/mL
MIC50 (Saksenaea vasiformis): 4 µg/mL (≈ 5.71 µM)
MIC90 (Saksenaea vasiformis): > 8 µg/mL
MIC50 ([Candida] intermedia): 0.03 µg/mL (≈ 0.0428 µM)
MIC90 ([Candida] intermedia): > 8 µg/mL
MIC50 (Fennellia nivea): 0.12 µg/mL (≈ 0.171 µM)
MIC90 (Fennellia nivea): > 8 µg/mL
MIC50 (Aspergillus terreus): 0.06 µg/mL (≈ 0.0856 µM)
MIC90 (Aspergillus terreus): 0.12 µg/mL (≈ 0.171 µM)
MIC50 [2]: 4 µg/mL (≈ 5.71 µM)
MIC90 [2]: > 8 µg/mL
MIC50 (Trichosporon dermatis): 0.25 µg/mL (≈ 0.357 µM)
MIC90 (Trichosporon dermatis): > 8 µg/mL
MIC50 (Trichosporon): 0.25 µg/mL (≈ 0.357 µM)
MIC90 (Trichosporon): > 8 µg/mL
MIC50 (Trichosporon ovoides): 0.25 µg/mL (≈ 0.357 µM)
MIC90 (Trichosporon ovoides): > 8 µg/mL
MIC50 (Exophiala dermatitidis): 0.06 µg/mL (≈ 0.0856 µM)
MIC90 (Exophiala dermatitidis): > 8 µg/mL
MIC50 (Lewia infectoria): 0.5 µg/mL (≈ 0.713 µM)
MIC90 (Lewia infectoria): > 8 µg/mL
